The values below come from ChEMBL document CHEMBL5046273, “Development of a Novel, Small-Molecule Brain-Penetrant Histone Deacetylase Inhibitor That Enhances Spatial Memory Formation in Mice” (J Med Chem, 2022).

pIC50: −log10 of the molar value. Active and inactive are the calls of the source. The calls are words filed in the database; no cut-off is given here.

For data set [1], the target named is T1, Histone deacetylase 2 (Homo sapiens, UniProt Q92769). Kind of data set: Inhibition of recombinant human full-length HDAC2 incubated for 10 mins by Glo-luminescence assay. A digest of the protocol: (§1)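 Compounds were serially diluted and incubated with enzyme for 10 min. HDAC-Glo I/II substrate/developer was then added, and luminescence read after 40 min at 23 °C. IC50 from four-parameter fits from two independent titrations, mean ± SD.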

For data set [2], the target named is T1, Histone deacetylase 2. Put plainly: Inhibition of recombinant human full-length HDAC2 preincubated for 20 mins with DTT followed by enzyme addition and measured after 10 mins by Glo-luminescence assay. Summed up:
as §1

Data set [3] deals with DU-145. Put plainly: Cytotoxicity against human DU-145 cells assessed as reduction in cell viability at 0.00125 to 100 uM incubated for 48 hrs by MTT assay. Type of data set: functional, cell-based. The note with it: dose 0.00125-100 µM. A digest of the protocol:
(§2)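 DU145 cells in DMEM with 10% FBS were seeded at 14 000 cells/well and allowed to adhere for 24 h. Test agents were diluted from 10 mM DMSO stocks (100, 50, 25 µM; 10, 5, 1.25 nM) and applied in triplicate for 48 h at 37 °C, 5% CO2, with DMSO as vehicle. Read-out was 250 µg/mL MTT for 4 h, DMSO solubilization, and A570 with 690 nm reference. Values normalized to DMSO.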

The target in data set [4] is Histone deacetylase (Homo sapiens) (UniProt Q13547+O15379+Q9UBN7+Q92769+Q9UQL6+Q8WUI4+Q9BY41+Q96DB2+P56524+Q9UKV0+Q969S8). The note with it: DU-145, dose 10.0 nM, time 24.0 hrs.
For data set [5], the system named is DU-145. Put plainly: Cytotoxicity against human DU-145 cells assessed as reduction in cell viability at 5 to 10 nM incubated for 48 hrs by MTT assay. The note with it: dose 5-10 nM. In kind it is functional, cell-based. Summed up: as §2
Data set [6] is described as follows: Toxicity in ip dosed BALB/c mouse assessed as maximum tolerated dose measured after 2 weeks. Type of data set: organism-based. The note with it: BALB/c, in vivo. A digest of the protocol:
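Healthy BALB/c mice, compound in 20% DMSO/saline, single i.p. dose. One mouse each at 200, 100 and 50 mg/kg, then 25, 12.5 and 6.25 mg/kg if needed, repeated until a tolerated dose was found. Last test repeated once. Mice weighed daily for 8 days; euthanized at >20% weight loss or overt toxicity. Morbidity/mortality followed over 2 weeks; triplicate experiments.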

Data set [7] concerns the target Histone deacetylase 1 (Homo sapiens, UniProt Q13547). Kind of data set: Inhibition of HDAC1 in human DU-145 cells assessed as increase in histone H3 acetylation after 24 hrs by immunofluorescence microscopy. Type of data set: cell-based.

T1 sequence (Q92769 whole entry): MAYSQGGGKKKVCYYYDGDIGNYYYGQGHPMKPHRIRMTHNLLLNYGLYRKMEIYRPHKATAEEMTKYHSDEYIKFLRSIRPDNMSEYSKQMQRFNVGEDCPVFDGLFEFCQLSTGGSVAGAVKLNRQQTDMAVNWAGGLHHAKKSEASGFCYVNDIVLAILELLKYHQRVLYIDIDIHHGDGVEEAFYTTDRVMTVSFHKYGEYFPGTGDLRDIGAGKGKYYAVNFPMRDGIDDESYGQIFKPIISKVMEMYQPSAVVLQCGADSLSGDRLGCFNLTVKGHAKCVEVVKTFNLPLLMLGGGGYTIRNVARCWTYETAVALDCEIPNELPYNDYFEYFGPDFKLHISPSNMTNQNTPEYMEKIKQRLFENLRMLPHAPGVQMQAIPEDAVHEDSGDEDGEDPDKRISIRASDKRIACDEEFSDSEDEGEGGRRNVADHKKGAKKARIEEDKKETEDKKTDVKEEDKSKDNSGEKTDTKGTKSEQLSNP
Sequence of Histone deacetylase 1 (Q13547 whole entry): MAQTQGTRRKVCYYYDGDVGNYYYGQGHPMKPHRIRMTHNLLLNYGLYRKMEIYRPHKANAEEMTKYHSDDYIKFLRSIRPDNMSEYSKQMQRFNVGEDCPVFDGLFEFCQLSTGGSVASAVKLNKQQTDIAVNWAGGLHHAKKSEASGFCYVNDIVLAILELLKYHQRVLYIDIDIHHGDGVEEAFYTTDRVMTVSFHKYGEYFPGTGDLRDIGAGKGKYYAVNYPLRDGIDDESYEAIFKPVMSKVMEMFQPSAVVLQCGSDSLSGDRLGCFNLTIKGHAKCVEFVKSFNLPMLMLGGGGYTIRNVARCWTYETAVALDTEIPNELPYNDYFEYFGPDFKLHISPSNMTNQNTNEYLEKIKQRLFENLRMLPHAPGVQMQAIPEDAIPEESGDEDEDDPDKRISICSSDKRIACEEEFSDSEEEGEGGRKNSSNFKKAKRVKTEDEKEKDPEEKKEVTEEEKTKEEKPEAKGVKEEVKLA

For the compound `O=C(CC(O)/C=C/CCSSCC/C=C/C(O)CC(=O)Nc1ccccc1)Nc1ccccc1` (stereo unspecified), the pIC50 is 3.98 in data set [1] and 4.60 in data set [2]. Besides, the outcome in data set [3] was inactive.

Consider `CCCC[C@@H](NC(=O)CC(O)/C=C/CCSSCC/C=C/C(O)CC(=O)N[C@H](CCCC)C(=O)O)C(=O)O` (stereo partly specified), for which the pIC50 in data set [1] was 3.85; in data set [2] it was 4.96.

On to `O=C(O)CC(O)/C=C/CCSSCC/C=C/C(O)CC(=O)O` (stereo unspecified), for which the pIC50 in data set [1] is 3.85; in data set [2], 4.55.

As for `CCCC[C@@H](NC(=O)CC(O)/C=C/CCSSCC/C=C/C(O)CC(=O)N[C@H](CCCC)C(=O)OC)C(=O)OC` (stereo partly specified), the figures for the negative-log IC50 (pIC50) in data set [1] and in data set [2] were 3.55 and 4.77, respectively.

With `CC(C)(C)NC(=O)CC(O)/C=C/CCSSCC/C=C/C(O)CC(=O)NC(C)(C)C` (stereo unspecified), the negative-log IC50 (pIC50) in data set [1] is less than 4.00; in data set [2] it was 4.74. Besides, the outcome in data set [3] was inactive.

On to `C/C=C1\NC(=O)[C@H]2CSSCC/C=C/[C@H](CC(=O)N[C@H](C(C)C)C(=O)N2)OC(=O)[C@H](C(C)C)NC1=O` [ROMIDEPSIN], for which, in data set [4], the inhibition entry was “Active”. In addition, in data set [5], the result was Active. The MTD at 336 h in data set [6] is greater than 200 mg/kg. Further, the pIC50 in data set [7] was 8.85.
